Assay outcomes: PubChem BioAssay, The Scripps Research Institute Molecular Screening Center
A selection: hits, their analogues and other compounds. The true share with any hit is near 2.3%.
Fam108B inh = mouse Fam108B serine hydrolase inhibitors, primary screen, counter-screen for RBBP9 inhibitor project, biochemical, fluorescence polarization. hit rate 0.33% among 300,000. inhibition, % at 9.51 µM. recombinant Fam108B, FP-Rh probe fluorescence polarization;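 active means inhibition above the screen mean inhibition plus 3 SD, computed separately per campaign, cut at about 18% in these data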;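 further: inhibitors lower polarization as less probe binds the enzyme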
GSTO1 inh = inhibitors of recombinant GSTO1, primary screen, counter-screen for RBBP9 inhibitor project, biochemical, fluorescence polarization | Glutathione S-transferase omega-1 (Homo sapiens), P78417 | activity-based probe fluorescence polarization | inhibition, % at 5.96 µM | hit rate 1.1% among 300,000 | AID 1974, 2009;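 active means inhibition above the campaign mean inhibition plus 3 SD, cut at about 35% in these data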
Target sequence (P78417 whole entry, looked up): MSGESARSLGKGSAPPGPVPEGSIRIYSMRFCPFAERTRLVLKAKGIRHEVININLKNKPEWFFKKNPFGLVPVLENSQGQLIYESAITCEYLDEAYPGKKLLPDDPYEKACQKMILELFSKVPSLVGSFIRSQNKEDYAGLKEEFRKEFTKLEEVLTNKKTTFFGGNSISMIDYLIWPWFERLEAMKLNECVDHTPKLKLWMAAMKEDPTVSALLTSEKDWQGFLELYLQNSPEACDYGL
PME-1 inh = PME-1 inhibitors via competitive probe labeling, primary screen, biochemical, fluorescence polarization, FP-Rh probe, HTS; recombinant PME-1; inhibition, % at 5.9 µM; hit rate 0.53% among 320,000; AID 2130, 2009;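 active means inhibition above the campaign mean of all compounds plus 3 SD, cut at about 26% in these data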;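 further: competitive labeling of PME-1 active site by serine hydrolase directed probe; inhibitors block probe labeling so polarization falls and inhibition rises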
Target sequence (Q9Y570 whole entry, looked up): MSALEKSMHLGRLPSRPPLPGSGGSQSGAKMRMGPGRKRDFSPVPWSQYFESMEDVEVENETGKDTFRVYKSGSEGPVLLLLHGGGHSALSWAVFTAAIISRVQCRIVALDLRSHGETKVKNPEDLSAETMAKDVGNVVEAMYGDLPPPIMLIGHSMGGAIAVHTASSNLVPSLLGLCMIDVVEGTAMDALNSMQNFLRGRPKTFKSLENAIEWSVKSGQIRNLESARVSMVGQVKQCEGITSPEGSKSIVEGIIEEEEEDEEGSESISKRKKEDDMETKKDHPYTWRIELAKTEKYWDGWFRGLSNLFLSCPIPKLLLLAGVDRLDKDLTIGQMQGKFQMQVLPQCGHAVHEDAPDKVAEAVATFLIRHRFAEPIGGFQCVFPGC
PRMT1 inh = PRMT1 methyltransferase inhibitors, primary screen, biochemical, fluorescence polarization; Protein arginine N-methyltransferase 1 (Homo sapiens), Q99873; recombinant PRMT1, activity-based probe fluorescence polarization; inhibition, % at 2.79 µM; hit rate 1.3% among 370,000; AID 652257, 2013;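 active means inhibition above about 21% made by adding two undisclosed values, limit read from the data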
PAD4 inh = human PAD4 inhibitors, primary screen, biochemical, fluorescence polarization, 1536-well format. AID 485272, 2010. inhibition, % at 6.36 µM. hit rate 0.41% among 330,000. Protein-arginine deiminase type-4 (Homo sapiens), Q9UM07. recombinant PAD4, RCA probe fluorescence polarization;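 active means percent inhibition above a cutoff equal to the mean of all tested compounds plus 3 SD, cut at about 15% in these data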
RBBP9 inhibitor = human RBBP9 inhibitors, primary screen, biochemical, fluorescence polarization, FP-Rh probe, HTS. hit rate 0.2% among 220,000. Serine hydrolase RBBP9 (Homo sapiens), O75884. AID 1515, 2009. inhibition, % at 7.94 µM. recombinant RBBP9;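 active means inhibition above the campaign mean of all tested compounds plus 3 SD, cut at about 14% in these data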
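Measured by: FP readout at 525/598 nm; material: recombinant human RBBP9; also added: Serine-hydrolase probe FP-Rh, 375 nM pre-mixing; medium: Tris buffer pH 8.0, NaCl, Pluronic; replication: one well per compound; doses: one concentration, 7.94 µM nominal, 0.794% DMSO; timing: preincubation 30 min plus labeling 45 min at 25 °C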
Large screens that a line does not name were inactive.

CCCCCCCc1c(O)nc(SCCN(C)C)[nH]c1=O	none
COC(=O)c1ccc(C2Nc3cccc4cccc(c34)N2)cc1	PME-1 inh 52.3
O=C(NCc1cccs1)C1CCCN1C(=O)Nc1ccccc1Cl (centres undefined)	none (no result: RBBP9 inhibitor)
O=C(N/N=C/c1ccc(Cl)cc1Cl)c1ccncc1	none (no result: RBBP9 inhibitor)
CCOC(=O)N1CCC(NC(=O)c2ccc3c(Cl)c4c(nc3c2)CCCC4)CC1	RBBP9 inhibitor 22
Cc1cc(=O)n(Cc2ccccc2)c(O)c1C#N	none (no result: RBBP9 inhibitor)
CSc1nc(=S)c2[nH]c(=S)[nH]c2[nH]1	PRMT1 inh 87.8 (no result: Fam108B inh, GSTO1 inh, PME-1 inh, PAD4 inh)
COc1cc(C2C3CN(C)CC=C3C(C#N)=C(N)C2(C#N)C#N)ccc1OC(C)C (centres undefined)	none
Cc1nn(Cc2ccc(C(=O)NC(C)(C)C)o2)c(C)c1Br	PRMT1 inh 24
COc1ccc(N2CSC3=C(C#N)C(c4ccc(OC)c(OC)c4)CC(=O)N3C2)c(OC)c1 (centres undefined)	PRMT1 inh 47
CCC1(C)Cc2ccccc2/C(=C/C(=O)N2CCCCC2)N1 (centres undefined)	PRMT1 inh 22
COc1ccc(CCn2c(NCc3ccco3)nc3c2c(=O)[nH]c(=O)n3C)cc1	none
Oc1cc2c(cc1O)C1c3ccc(O)c(O)c3OCC1(O)C2 (centres undefined)	GSTO1 inh 49, PRMT1 inh 55
COc1c(C)cccc1C(=O)NC(=S)Nc1ccccc1N1CCCC1	none (no result: RBBP9 inhibitor)
CC1Oc2ccccc2C=C1/C=N/Nc1ccc(C(=O)O)cc1 (centres undefined)	PME-1 inh 34
COc1cccc(N=C2SC(C(=O)Nc3ccccc3F)CC(=O)N2C)c1 (centres undefined)	none
COC(=O)c1ccc(Sc2ccccc2NS(=O)(=O)c2ccc(C)cc2)nc1	PME-1 inh 29
Cc1cccc(C=NNc2cc(C)c3cccc(C)c3n2)n1	none (no result: Fam108B inh, GSTO1 inh, PME-1 inh, PAD4 inh, RBBP9 inhibitor)
O=C(NNc1ccc(Cl)cc1)c1c(F)cccc1Cl	none
CCCCCN(C(=O)CCC(=O)OCC(=O)N(CC)c1ccccc1)c1c(N)n(CCCC)c(=O)[nH]c1=O	none (no result: RBBP9 inhibitor)
Cc1ccc(C(C)C)cc1OCC(=O)N/N=C/c1ccc2c(c1)OCCO2	none
CC(=O)Oc1cc(O)c2c(=O)c(OC(C)=O)c(-c3ccc(OC(C)=O)c(OC(C)=O)c3)oc2c1	GSTO1 inh 60 (no result: PRMT1 inh, RBBP9 inhibitor)
COc1ccc(C2C(C#N)=C(N)Oc3cc(O)ccc32)cc1 (centres undefined)	none (no result: Fam108B inh, GSTO1 inh, PME-1 inh, PAD4 inh, RBBP9 inhibitor)
Cc1nc2c(=O)[nH]c(=S)n(C)c2nc1C	PRMT1 inh 22.6
CC(=O)Oc1ccc(C(c2ccc(OC(C)=O)cc2)c2ccccn2)cc1	RBBP9 inhibitor 25
CN1CCN(C2=C(Cl)C(=O)c3ccccc3C2=O)CC1	none (no result: Fam108B inh, GSTO1 inh, PME-1 inh, PAD4 inh, RBBP9 inhibitor)
CN(C)S(=O)(=O)c1cccc(CSc2cccc[n+]2[O-])c1	none
Cn1nnnc1SCC(=O)N1CCCCC1	none (no result: RBBP9 inhibitor)
CC1CCCC(NC(=O)NC(=O)CCl)C1C (centres undefined)	GSTO1 inh 99.1
Cc1ccc(Oc2ccc(OCC(=O)NC(CC(C)C)C(=O)O)cc2)cc1 (centres undefined)	GSTO1 inh 38
O=C(Nc1ccc(F)cc1F)c1cc(-c2ccco2)nc2ccccc12	PRMT1 inh 22.6 (no result: RBBP9 inhibitor)
CN(CC(=O)NC(=O)NC1CCCCC1)c1ccccc1	none (no result: Fam108B inh, GSTO1 inh, RBBP9 inhibitor)
N#C/C(=C\c1ccc(Cl)cc1)c1nc2ccccc2o1	none
CCOC(=O)Cc1csc(NC(=O)NC2(C(F)(F)F)Oc3ccccc3O2)n1	none
Cc1ccc(Nc2cc(C)c3c(O)cccc3n2)cc1C	PME-1 inh 31
Cc1ccc(-n2c(N)c(C#N)c(-c3ccccc3)c(C#N)c2=O)cc1	none
CCOC(=O)c1c(S(=O)(=O)N2CCCC2)c(C)n(C)c1C	PRMT1 inh 22 (no result: RBBP9 inhibitor)
O=[N+]([O-])c1ccc(C2Nc3cccc4cccc(c34)N2)cc1	PME-1 inh 29
C/C=C/C=C\C(=O)Nc1cccc(C2=NOC3(C2)C[C@@H](C(N)=O)N(C(=O)/C(C)=C/C)C3)c1 (some centres undefined)	none (no result: RBBP9 inhibitor)
O=C(O)CCc1ccc(-c2ccc(Br)cc2)n1-c1cccc(O)c1	GSTO1 inh 35 (no result: RBBP9 inhibitor)
COc1ccccc1C(=O)Nc1ccccc1SC(=O)c1ccccc1OC	PRMT1 inh 52.4, PAD4 inh 79.7 (no result: RBBP9 inhibitor)
COc1ccccc1-n1ccnc(SCC(=O)NCCc2ccccc2)c1=O	PRMT1 inh 23 (no result: RBBP9 inhibitor)
CN(c1ccccc1)S(=O)(=O)c1cccc(C(=O)NCCc2ccc(O)c(O)c2)c1	GSTO1 inh 39
Cc1cccc(C)c1NC(=S)N(Cc1ccccc1)Cc1cccnc1	none
CC(NC(=O)CC1Sc2ccccc2NC1=O)c1ccccc1 (centres undefined)	none
CCC(c1nnc(SCC(=O)NCCc2ccc(Cl)cc2Cl)o1)N(C)C (centres undefined)	PRMT1 inh 21.4
C=CCOc1ccc(/C=N/NC(=O)CN(c2cc(Cl)ccc2OC)S(=O)(=O)c2ccc(C)c([N+](=O)[O-])c2)cc1	none
O=C(CCc1c[nH]c2ccccc12)N1CCN(c2ccc(O)cc2)CC1	PRMT1 inh 22
CC1=C(C#N)C(=O)NC(=O)/C1=C\c1ccc(-c2cc(C)c(C)cc2[N+](=O)[O-])o1	PRMT1 inh 40 (no result: Fam108B inh, GSTO1 inh, PME-1 inh, PAD4 inh)
CCn1c(/C=C/c2c[nH]c3ccccc23)nc2ccccc2c1=O	PME-1 inh 44
CC(C)Oc1ccc(NC(N)=O)cc1	none
COc1ccccc1NC(=O)c1cc(C)nc2ccccc12	none
Cc1ccc(-n2nc(C)c3c2OC(N)=C(C#N)C3c2ccncc2)cc1 (centres undefined)	none
O=C(CCN1CCCCCC1)c1ccccc1	RBBP9 inhibitor 18
C=CCC1NCCc2c(Br)cccc21 (centres undefined)	none
O=C(NCCO)C(=O)NCC1CCCN1S(=O)(=O)c1cccs1 (centres undefined)	none (no result: RBBP9 inhibitor)
CN(C(=O)CSc1n[nH]c(=O)[nH]c1=O)c1ccccc1	none (no result: Fam108B inh, GSTO1 inh, PME-1 inh, RBBP9 inhibitor)
CC(C)(C)c1ccc(Cn2nnc3c(=O)[nH]c(C4CCCN(C(=O)Cc5cccs5)C4)nc32)cc1 (centres undefined)	none
CCOC(=O)c1ccc(NC(=O)Nc2ccc3c4c(cccc24)C(=O)N3CC)cc1	PME-1 inh 28
COC(=O)c1cc(O)cc(OC)c1Oc1cc(C)cc(O)c1C(=O)O	GSTO1 inh 36 (no result: RBBP9 inhibitor)
